Laboratory results from ChEMBL document CHEMBL4130411, “Arylthiazole antibiotics targeting intracellular methicillin-resistant Staphylococcus aureus (MRSA) that interfere with bacterial cell wall synthesis” (Eur J Med Chem, 2017).
Values after ≈ are worked out from the molar mass of the structure shown. Active and inactive are the calls of the source. The calls are words filed in the database; no cut-off is given here.

What was measured:
[1] = Selectivity ratio of cytotoxicity against human HaCaT cells to MIC for Staphylococcus aureus RN4220 NRS107; type: toxicity, cell-based
[2] = Selectivity ratio of cytotoxicity against human HaCaT cells to MIC for methicillin-resistant Staphylococcus aureus USA200 NRS383; type: toxicity, cell-based
Staphylococcus aureus [3] = assay: Antibacterial activity against methicillin-resistant Staphylococcus aureus NRS123 (USA400) infected in mouse J774 cells assessed as reduction in bacterial colony forming units at 16 ug/ml after 24 hrs relative to control; type: functional; parameters: scale not given: the % may be the effect or the level left
Method in brief: (§1)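 J774 macrophages in DMEM + 10% FBS, 37 °C, 5% CO2, infected with USA400 at MOI ~100:1; after 1 h, gentamicin (50 µg/mL) wash; agent at 16 µg/mL in triplicate; at time point, gentamicin wash, lysis in 0.1% Triton X-100, serial dilution, TSA plating 18-22 h at 37 °C; % CFU/mL reduction versus untreated; t-test.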

Staphylococcus aureus [4] = assay: Antibacterial activity against vancomycin-resistant Staphylococcus aureus isolate 10 after 20 hrs by broth microdilution assay; type: functional; details: isolate 10, 20 h
Bacillus subtilis [5] = assay: Inhibition of cell wall biosynthesis in Bacillus subtilis assessed as induction of small bulges formation at 3.5 ug/ml incubated for 2 hrs in presence of osmotic stabilising agent MSM by FM-4-64 staining based assay; type: functional, organism-based
Method in brief: (§2)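 B. subtilis grown in LB at 37 °C to OD600 ~0.2, then treated with or without the osmotic stabiliser MSM for 2 h; stained with FM 4-64 (1 µg/mL, membranes), DAPI (1 µg/mL, DNA) and SYTOX Green (1 µg/mL, lysis); imaged by deconvolution fluorescence microscopy.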

Staphylococcus aureus [6] = assay: Antibacterial activity against methicillin-resistant Staphylococcus aureus USA300 NRS384 infected in Caenorhabditis elegans AU37 assessed as reduction in bacterial burden at 20 ug/ml after 18 hrs by microscopic analysis; type: functional; parameters: scale not given: the % may be the effect or the level left
Staphylococcus aureus [7] = assay: Antibacterial activity against methicillin-resistant Staphylococcus aureus USA300 NRS384 infected in Caenorhabditis elegans AU37 assessed as reduction in bacterial burden at 20 ug/ml after 18 hrs by microscopic analysis relative to vancomycin; type: functional
Staphylococcus aureus [8] = assay: Selectivity ratio of MBC99.9 for Staphylococcus aureus RN4220 NRS107 to MIC for Staphylococcus aureus RN4220 NRS107; type: functional
[9] = Half life in human liver microsomes in presence of NADPH by LC-MS/MS analysis; type: ADME, microsome; details: microsomes
Method in brief: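 Human liver microsomal protein was incubated in duplicate at 37 °C in 100 mM potassium phosphate, 2 mM NADPH, 3 mM MgCl2, pH 7.4. Samples were taken at 0, 10, 20, 40 and 60 min and stopped with ice-cold methanol containing an internal standard. Half-life was derived from depletion. CLint = ln(2)/(T1/2 × microsomal protein concentration).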

Bacillus subtilis [10] = assay: Inhibition of cell wall biosynthesis in Bacillus subtilis assessed as induction of formation of misshapen cells at 3.5 ug/ml incubated for 2 hrs in presence of osmotic stabilising agent MSM by FM-4-64 staining based assay; type: functional, organism-based; method in brief: as §2
Staphylococcus aureus [11] = assay: Selectivity ratio of MBC99.9 for methicillin-resistant Staphylococcus aureus USA200 NRS383 to MIC for methicillin-resistant Staphylococcus aureus USA200 NRS383; type: functional
Staphylococcus aureus [12] = assay: Potentiation of vancomycin-induced antibacterial activity against vancomycin-resistant Staphylococcus aureus isolate 10 assessed as vancomycin MIC after 20 to 22 hrs by broth microdilution assay (reference value: […]); type: functional
HaCaT = assay: Cytotoxicity against human HaCaT cells assessed as reduction in cell viability up to 32 ug/ml after 2 hrs by MTS assay; type: cell-based
Method in brief: (§3)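 Cells were HaCaT keratinocytes or J774 murine macrophages, grown in DMEM with 10% FBS at 37 °C, 5% CO2. They were exposed in triplicate to 8, 16, 32 and 64 µg/mL for 2 h, with DMSO-matched controls. MTS was then added for 4 h and absorbance read at 490 nm. Viability is expressed as % of DMSO-treated cells, mean ± SD.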

[13] = Selectivity ratio of cytotoxicity against human HaCaT cells to MIC for methicillin-resistant Staphylococcus aureus NRS123 (USA400); type: toxicity, cell-based
Staphylococcus aureus [14] = assay: Bactericidal activity against methicillin-resistant Staphylococcus aureus USA100 NRS382 incubated for 20 hrs followed by replating on tryptic soy agar plates and further incubated for 18 hrs by broth microdilution assay; type: functional
Staphylococcus aureus [15] = assay: Bactericidal activity against vancomycin-resistant Staphylococcus aureus isolate 4 incubated for 20 hrs followed by replating on tryptic soy agar plates and further incubated for 18 hrs by broth microdilution assay; type: functional
Staphylococcus aureus [16] = assay: Selectivity ratio of MBC99.9 for methicillin-resistant Staphylococcus aureus USA100 NRS382 to MIC for methicillin-resistant Staphylococcus aureus USA100 NRS382; type: functional
Staphylococcus aureus [17] = assay: Antibacterial activity against methicillin-resistant Staphylococcus aureus NRS123 (USA400) infected in mouse J774 cells assessed as reduction in bacterial colony forming units at 16 ug/ml after 4 hrs; type: functional, organism-based; method in brief: as §1
J774 = assay: Cytotoxicity against mouse J774 cells assessed as reduction in cell viability up to 16 ug/ml after 2 hrs by MTS assay; type: cell-based; details: j774, 2 h; method in brief: as §3
[18] = Half life in human liver microsomes in absence of NADPH by LC-MS/MS analysis; type: ADME, microsome
Method in brief: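 Human liver microsomes were incubated in duplicate at 37 °C in 100 mM potassium phosphate with 3 mM MgCl2, pH 7.4, without NADPH to detect NADPH-free degradation. Aliquots were taken at 0, 10, 20, 40 and 60 min and quenched in ice-cold methanol containing an internal standard, then held at least 10 min at -20 °C before water was added. Half-life was taken from compound depletion.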

Staphylococcus aureus [19] = assay: Bactericidal activity against methicillin-resistant Staphylococcus aureus NRS123 (USA400) incubated for 20 hrs followed by replating on tryptic soy agar plates and further incubated for 18 hrs by broth microdilution assay; type: functional
Staphylococcus aureus [20] = assay: Antibacterial activity against vancomycin-resistant Staphylococcus aureus isolate 4 after 20 hrs by broth microdilution assay; type: functional; details: isolate 4, 20 h
Staphylococcus aureus [21] = assay: Selectivity ratio of MBC99.9 for methicillin-resistant Staphylococcus aureus NRS123 (USA400) to MIC for methicillin-resistant Staphylococcus aureus NRS123 (USA400); type: functional
Staphylococcus aureus [22] = assay: Bactericidal activity against methicillin-resistant Staphylococcus aureus NRS123 (USA400) assessed as time required for complete bacterial elimination by time-kill assay; type: functional
Staphylococcus aureus [23] = assay: Inhibition of cell wall synthesis in Staphylococcus aureus RN4220 NRS107 assessed as UDP-N-acetylmuramyl pentapeptide formation at 10 times MIC incubated for 30 mins by HPLC-MS analysis; type: functional, organism-based
Staphylococcus aureus [24] = assay: Bactericidal activity against Staphylococcus aureus RN4220 NRS107 incubated for 20 hrs followed by replating on tryptic soy agar plates and further incubated for 18 hrs by broth microdilution assay; type: functional
Staphylococcus aureus [25] = assay: Bactericidal activity against methicillin-resistant Staphylococcus aureus USA300 NRS384 incubated for 20 hrs followed by replating on tryptic soy agar plates and further incubated for 18 hrs by broth microdilution assay; type: functional
Staphylococcus aureus [26] = assay: Selectivity ratio of MBC99.9 for methicillin-resistant Staphylococcus aureus USA300 NRS384 to MIC for methicillin-resistant Staphylococcus aureus USA300 NRS384; type: functional
Bacillus subtilis [27] = assay: Inhibition of cell wall biosynthesis in Bacillus subtilis at 4 times MIC incubated for 2 hrs by SYTOX Green staining-based assay
Staphylococcus aureus [28] = assay: Bactericidal activity against methicillin-resistant Staphylococcus aureus USA200 NRS383 incubated for 20 hrs followed by replating on tryptic soy agar plates and further incubated for 18 hrs by broth microdilution assay; type: functional
Staphylococcus aureus [29] = assay: Antibacterial activity against methicillin-resistant Staphylococcus aureus USA300 NRS384 after 20 hrs by broth microdilution assay; type: functional; details: USA300 NRS384, 20 h
[30] = Selectivity ratio of cytotoxicity against human HaCaT cells to MIC for methicillin-resistant Staphylococcus aureus USA300 NRS384; type: toxicity, cell-based
Staphylococcus aureus [31] = assay: Bactericidal activity against vancomycin-resistant Staphylococcus aureus isolate 10 incubated for 20 hrs followed by replating on tryptic soy agar plates and further incubated for 18 hrs by broth microdilution assay; type: functional
Method in brief: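 From MIC wells without visible growth, an aliquot was spotted onto Tryptic soy agar and incubated at 37 °C for at least 18 h; MBC = lowest concentration inhibiting 99.9% of bacterial growth.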

[32] = Selectivity ratio of cytotoxicity against human HaCaT cells to MIC for methicillin-resistant Staphylococcus aureus USA100 NRS382; type: toxicity, cell-based
Staphylococcus aureus [33] = assay: Potentiation of vancomycin-induced antibacterial activity against vancomycin-resistant Staphylococcus aureus isolate 10 assessed as reduction in vancomycin MIC after 20 to 22 hrs by broth microdilution assay relative to vancomycin alone; type: functional

In the case of Cc1nc(-c2ccc3ccccc3c2)sc1-c1cnc(NC(=N)N)s1, the selectivity ratio [1] is reported as 4 to 16, the selectivity ratio [2] is reported as 4 to 16 and the Activity (Staphylococcus aureus [3]) is reported as 81%. For the same compound, the MIC (Staphylococcus aureus [4]) was 4 µg/mL (≈ 10.9 µM), the inhibition (Bacillus subtilis [5]) was “Active” and the Activity (Staphylococcus aureus [6]) was 30%. For the same compound, the “fold change (FC)” value (Staphylococcus aureus [7]) was 3, the selectivity ratio (Staphylococcus aureus [8]) was 2 and the t1/2 [9] was 2.23 h. For the same compound, the inhibition (Bacillus subtilis [10]) was “Active”, the selectivity ratio (Staphylococcus aureus [11]) was 1 and the MIC (Staphylococcus aureus [12]) was 1 µg/mL. The Activity (HaCaT) was “Non-Toxic”, the selectivity ratio [13] was 4 to 16 and the MBC (Staphylococcus aureus [14]) was 2 µg/mL (≈ 5.47 µM). The MBC (Staphylococcus aureus [15]) was 4 µg/mL (≈ 10.9 µM), the selectivity ratio (Staphylococcus aureus [16]) was 2 and the Activity (Staphylococcus aureus [17]) was “inactive”. The Activity (J774) was “Non-Toxic”, the t1/2 [18] was greater than 4 h and the MBC (Staphylococcus aureus [19]) was 4 µg/mL (≈ 10.9 µM). The MIC (Staphylococcus aureus [20]) was 4 µg/mL (≈ 10.9 µM), the selectivity ratio (Staphylococcus aureus [21]) was 2 and the Time (Staphylococcus aureus [22]) was “<=4 hr”. The inhibition (Staphylococcus aureus [23]) was “Active”, the MBC (Staphylococcus aureus [24]) was 4 µg/mL (≈ 10.9 µM) and the MBC (Staphylococcus aureus [25]) was 4 µg/mL (≈ 10.9 µM). For the same compound, the selectivity ratio (Staphylococcus aureus [26]) was 1, the inhibition (Bacillus subtilis [27]) was “Active” and the MBC (Staphylococcus aureus [28]) was 2 µg/mL (≈ 5.47 µM). It also gave an MIC (Staphylococcus aureus [29]) of 4 µg/mL (≈ 10.9 µM), a selectivity ratio [30] of 4 to 16 and an MBC (Staphylococcus aureus [31]) of 4 µg/mL (≈ 10.9 µM). The selectivity ratio [32] was 4 to 16 and the “fold change (FC)” value (Staphylococcus aureus [33]) was 512.
